Here are results for 43 compounds from ChEMBL document CHEMBL1122166, “Beta-adrenergic blocking agents. 22. 1-Phenoxy-3-[[(substituted-amido) alkyl]amino]-2-propanols” (J Med Chem, 1982).

Assay [1] deals with T1, Adrenergic receptor beta (Homo sapiens) (UniProt P08588+P07550+P13945). Briefly: In vivo beta adrenergic receptor blocking potency was determined by inhibition of tachycardia produced by isoproterenol (0.2 mg/kg iv) in cat preparation. It is filed as functional, organism-based. The method, boiled down:
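Test agent infused over 30 min at three to five dose levels. Challenge was a submaximal isoproterenol dose (0.2 μg/kg iv). Mean log values were taken from two or three tests, with standard errors of the means.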

The target of assay [2] is T1, Adrenergic receptor beta (Homo sapiens). Kind of assay: In vivo beta adrenergic receptor blocking potency was determined by inhibition of depressor response produced by isoproterenol (0.2 mg/kg iv) in cat preparation. In kind it is functional, organism-based. The method, boiled down: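 Test agent infused over 30 min at three to five dose levels against a submaximal isoproterenol challenge (0.2 μg/kg iv). The percent blockade of the isoproterenol vasodepressor response was estimated at the dose level derived from the tachycardia inhibition estimate.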

For assay [3] the target is unchanged. Briefly: In vivo beta adrenergic receptor blocking potency was determined by inhibition of tachycardia produced by isoproterenol (0.2 µg/kg iv) in cat preparation. The following applies: Felis catus; target entry is the homologue from another species.
[4] abbreviates: Felis catus; in the assay text read “0.2 µg/kg iv” for “0.2 mg/kg iv”; target entry is the homologue from another species.
The mark [5] stands for this setting: Felis catus; target entry is the homologue from another species; in the assay text read “0.2 µg/kg iv” for “0.2 mg/kg iv”.

In the case of `CCCCCCCCC(=O)NCCNCC(O)COc1ccccc1` (stereo unspecified), the ED50 – broadly, the dose at which the effect has come halfway, by size or by number of responders – in assay [1] (setting [4]) worked out at 0.84 mg/kg. The inhibition (usually the percentage by which the read-out fell short of the control) in assay [2] (setting [5]) amounted to 3%.
The corresponding values for `N#Cc1ccccc1OCC(O)CNCCNC(N)=O` (stereo unspecified) are 0.06 mg/kg and 21%.
For `CC(C)C(=O)NCCNCC(O)COc1ccccc1[N+](=O)[O-]` (stereo unspecified), the ED50 in assay [1] (setting [5]) is 0.006 mg/kg. The inhibition in assay [2] (setting [5]) is 5%.
Regarding `O=C(NCCNCC(O)COc1ccccc1)c1cc(O)ccc1O` (stereo unspecified), in assay [1] (setting [4]), the ED50 amounted to 0.616 mg/kg. The same compound displayed an inhibition in assay [2] (setting [4]) of 0%.
Take `CC(C)NC(=O)NCCNCC(O)COc1ccccc1C#N` (stereo unspecified): in assay [1] (setting [5]), the ED50 was 0.168 mg/kg. Moreover, the inhibition in assay [2] (setting [5]) is 0%.
Compound `CC(=O)NCCNCC(O)COc1ccccc1` (stereo unspecified) came in with an ED50 in assay [1] (setting [4]) of 0.015 mg/kg. Also, the inhibition in assay [2] (setting [4]) was 7%.
For `CN(C)c1ccccc1C(=O)NCCNCC(O)COc1ccccc1` (stereo unspecified), it took a dose of 0.465 mg/kg to reach the 50% effect level in assay [1] (setting [5]) (ED50). Besides, the inhibition in assay [2] (setting [4]) was 0%.
`CCCCCC(=O)NCCNCC(O)COc1ccccc1` (stereo unspecified) registered a 50% effective dose (ED50) in assay [1] (setting [4]) of 0.159 mg/kg. Further, the inhibition in assay [2] (setting [5]) is 0%.
The compound `CCNC(=O)NCCNCC(O)COc1ccccc1` (stereo unspecified) showed an ED50 in assay [1] (setting [5]) of 0.024 mg/kg. Moreover, in assay [2] (setting [5]), the inhibition stood at 0%.
Take `CC(C)C(=O)NCCCNCC(O)COc1ccccc1` (stereo unspecified): in assay [2] (setting [4]), the inhibition worked out at 0%. In assay [3], the ED50 is 0.21 mg/kg.
As for `CC(C)(C)C(=O)NCCNCC(O)COc1ccccc1[N+](=O)[O-]` (stereo unspecified), in assay [1] (setting [4]), the ED50 is 0.011 mg/kg. In assay [2] (setting [5]), this compound gave an inhibition of 25%.
For `CC(C)S(=O)(=O)NCCNCC(O)COc1ccccc1` (stereo unspecified), in that order: 0.008 mg/kg and 9%.
In the case of `C=CCOc1ccccc1OCC(O)CNCCNC(=O)Nc1ccccc1` (stereo unspecified), the ED50 in assay [1] (setting [5]) stood at 0.037 mg/kg. Further, the inhibition in assay [2] (setting [5]) amounted to 24%.
For `COCC(=O)NCCNCC(O)COc1ccccc1` (stereo unspecified), in assay [1] (setting [4]), the ED50 came out at 0.016 mg/kg. Further, the inhibition in assay [2] (setting [4]) was determined as 0%.
In assay [1] (setting [5]), `O=C(NCCNCC(O)COc1ccccc1)c1ccc(O)c(O)c1` (stereo unspecified) had an ED50 of 0.014 mg/kg. This compound gave an inhibition in assay [2] (setting [5]) of 0%.
`Cc1c(N)cc(S(=O)(=O)NCCNCC(O)COc2ccccc2)cc1[N+](=O)[O-]` (stereo unspecified) had an inhibition in assay [2] (setting [4]) of 34%. This compound also displayed an ED50 in assay [3] of 0.217 mg/kg.
Compound `CC(CNC(=O)Cc1ccccc1)NCC(O)COc1ccccc1C#N` (stereo unspecified) came in with an ED50 in assay [1] (setting [4]) of 0.004 mg/kg. In addition, the inhibition in assay [2] (setting [4]) came out at 10%.
The compound `CC(C)C(=O)NCC(C)(C)NCC(O)COc1ccccc1` (stereo unspecified) had a 50% effective dose (ED50) in assay [1] (setting [5]) of 0.003 mg/kg. The compound also gave an inhibition in assay [2] (setting [5]) of 0%.
Take `NC(=O)NCCNCC(O)COc1ccccc1` (stereo unspecified): in assay [1] (setting [4]), it took a dose of 0.012 mg/kg to reach the 50% effect level (ED50). Further, in assay [2] (setting [4]), the inhibition came to 0%.
`O=C(Cc1ccc(Cl)cc1)NCCNCC(O)COc1ccccc1` (stereo unspecified): the ED50 in assay [1] (setting [4]) was found to be 0.017 mg/kg. For the same compound, the inhibition in assay [2] (setting [5]) is 8%.
`O=C(NCCNCC(O)COc1ccccc1)C1CC1` (stereo unspecified): the 50% effect level in assay [1] (setting [5]) (ED50) was put at a dose of 0.022 mg/kg. The compound also yielded an inhibition in assay [2] (setting [4]) of 0%.
With `CC(CNC(=O)Cc1ccccc1)NCC(O)COc1ccccc1` (stereo unspecified), the ED50 in assay [1] (setting [4]) amounted to 0.003 mg/kg. The compound further registered an inhibition in assay [2] (setting [5]) of 0%.
Regarding `CS(=O)(=O)NCCNCC(O)COc1ccccc1` (stereo unspecified), in assay [1] (setting [4]), the 50% effect level (ED50) was put at a dose of 0.039 mg/kg. In assay [2] (setting [4]), the inhibition turned out to be 0%.
The corresponding values for `O=C(Cc1ccccc1)NCCNCC(O)COc1ccccc1` (stereo unspecified) are 0.029 mg/kg and 0%.
Consider `CC(C)(CNC(=O)Cc1ccccc1)NCC(O)COc1ccccc1` (stereo unspecified), for which the ED50 in assay [1] (setting [4]) turned out to be 0.011 mg/kg. For the same compound, the inhibition in assay [2] (setting [5]) is 0%.
As to `CCCCCC(=O)NCC(C)NCC(O)COc1ccccc1` (stereo unspecified), the ED50 in assay [1] (setting [4]) was determined as 0.005 mg/kg. This compound also came in with an inhibition in assay [2] (setting [4]) of 0%.
`CC(CNC(=O)C(C)C)NCC(O)COc1ccccc1` (stereo unspecified) came in with an ED50 in assay [1] (setting [4]) of 0.005 mg/kg. Besides, the inhibition in assay [2] (setting [5]) is 37%.
In the case of `N#Cc1ccccc1OCC(O)CNCCNC(=O)Nc1ccccc1[N+](=O)[O-]` (stereo unspecified), the ED50 in assay [1] (setting [4]) amounted to 0.097 mg/kg. In assay [2] (setting [4]), this compound registered an inhibition of 11%.
For `CC(C)(OC(=O)NCCNCC(O)COc1ccccc1)c1ccc(Cl)cc1` (stereo unspecified), in that order: 0.078 mg/kg and 25%.
In assay [1] (setting [5]), `CC(CNC(=O)Cc1ccccc1Cl)NCC(O)COc1ccccc1[N+](=O)[O-]` (stereo unspecified) showed a median effective dose (ED50) of 0.007 mg/kg. The inhibition in assay [2] (setting [4]) was 34%.
For `C=CCNC(=O)NCCNCC(O)COc1ccccc1` (stereo unspecified), in that order: 0.024 mg/kg and 5%.
`O=C(NCCNCC(O)COc1ccccc1Cl)Nc1ccccc1` (stereo unspecified) returned an ED50 in assay [1] (setting [5]) of 0.037 mg/kg. Moreover, in assay [2] (setting [4]), the inhibition stood at 4%.
The compound `CC(=O)NCCCCCCNCC(O)COc1ccccc1` (stereo unspecified) registered an ED50 in assay [1] (setting [5]) of 0.044 mg/kg. Moreover, the inhibition in assay [2] (setting [5]) was 16%.
As to `CC(C)NC(=O)NCCNCC(O)COc1ccccc1` (stereo unspecified), the 50% effective dose (ED50) in assay [1] (setting [4]) turned out to be 0.099 mg/kg. The compound also registered an inhibition in assay [2] (setting [5]) of 0%.
Take `CCCCNC(=O)NCCNCC(O)COc1ccccc1` (stereo unspecified): the 50% effect level in assay [1] (setting [5]) (ED50) was put at a dose of 0.022 mg/kg. The inhibition in assay [2] (setting [4]) was determined as 8%.
With `O=C(NCCNCC(O)COc1ccccc1)c1ccccc1Cl` (stereo unspecified), the ED50 in assay [1] (setting [4]) stood at 0.161 mg/kg. The compound also came in with an inhibition in assay [2] (setting [4]) of 0%.
The corresponding values for `O=C(NCCNCC(O)COc1ccccc1[N+](=O)[O-])Nc1ccccc1` (stereo unspecified) are 0.052 mg/kg and 14%.
Compound `O=C(COc1ccccc1)NCCNCC(O)COc1ccccc1` (stereo unspecified) gave an ED50 in assay [1] (setting [4]) of 0.038 mg/kg. In addition, in assay [2] (setting [5]), the inhibition came to 0%.
`O=C(NCCNCC(O)COc1ccccc1)C1CCCCC1` (stereo unspecified): the ED50 in assay [1] (setting [5]) is 0.02 mg/kg. The compound also had an inhibition in assay [2] (setting [4]) of 0%.
`CCCCNC(=O)NCCNCC(O)COc1ccccc1C#N` (stereo unspecified) showed an ED50 in assay [1] (setting [4]) of 0.304 mg/kg. For the same compound, the inhibition in assay [2] (setting [4]) was 0%.
`C=CCOc1ccccc1OCC(O)CNC(C)CNC(=O)Cc1ccccc1` (stereo unspecified) gave an ED50 in assay [1] (setting [5]) of 0.019 mg/kg. Moreover, the inhibition in assay [2] (setting [5]) was 30%.
In turn, `O=C(NCCNCC(O)COc1ccccc1)NC1CCCCC1` (stereo unspecified) registered an inhibition in assay [2] (setting [5]) of 6%. This compound also registered an ED50 in assay [3] of 0.282 mg/kg.
In assay [1] (setting [4]), `CNC(=O)NCCNCC(O)COc1ccccc1C#N` (stereo unspecified) returned an ED50 of 0.044 mg/kg. Further, in assay [2] (setting [4]), the inhibition is 18%.
